From PubChem BioAssay come the findings set out here.

For orientation: inhibition means the drop in the measured response relative to a control, in per cent.

Assay [1] in a line: nonspecific voltage dye response without TRPC6 – cell-based, parental HEK293, counter-screen for TRPC6 modulator project, confirmation (AID 488924;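 active means membrane potential signal moves up or down beyond 5 SD from buffer-only wells, on both duplicate plates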). The following applies: parental HEK293, membrane potential dye fluorescence; at 10 µM. A general note: The purpose of a counterscreen is to sort out artefacts and off-target activity.
Assay [2] can be described thus: membrane potential response modulators in host HEK293 cells – cell-based, second counter-screen, parental HEK293, membrane potential dye, counter-screen for TRPC6 modulator project, confirmation (AID 488926;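 active means membrane potential signal drops by more than 5 SD from the mean control signal, in both duplicate plates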;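 on inhibition: plate controls were acetylcholine ECmax control wells for no effect and buffer only wells for full effect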). The following applies: parental HEK293, membrane potential dye fluorescence, at 10 µM, after compound, maximal acetylcholine stimulation; active compounds read high.

Assay [3] has as its system Transient receptor potential cation channel subfamily C member 4 (mouse). Nature of the assay: off-target membrane potential effects via mouse TRPC4 – cell-based, HEK293 TRPC4/mu-opioid, membrane potential dye, selectivity assay for TRPC6 modulator project, confirmation (AID 488927).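 On percent change from control (negative = decrease, positive = increase): plate controls were assay buffer wells for no effect and DAMGO maximal-effect wells for full effect.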 The following applies: membrane potential fluorescence, at 10 µM.
The subject of assay [4] is TRPC4 (transient receptor potential cation channel C4), mouse. Description: DAMGO-evoked mouse TRPC4 response blockade – cell-based, second screen, HEK293 TRPC4/mu-opioid, membrane potential dye, selectivity assay for TRPC6 modulator project, confirmation (AID 488928;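 active means drop in membrane potential signal beyond 5 SD of the control wells in both duplicate plates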;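 further: TRPC4 counter screen for TRPC6 hits run under conditions tuned for TRPC6 not TRPC4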). The following applies: membrane potential dye fluorescence, at 10 µM, stimulated with maximal-effect DAMGO; active compounds read high.

Assay [5] has as its target Short transient receptor potential channel 6 (Mus musculus) (UniProt Q61143). Nature of the assay: blockers of TRPC6 cation channel activity – HEK293 cells, membrane potential dye, duplicate, confirmation (AID 488960;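 active means fluorescence ratio falls more than 5 SD below the full-stimulation control mean, in both duplicate runs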;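 on inhibition: integrated fluorescence ratio of peak minus minimum over baseline after agonist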). Conditions: ACh-evoked depolarization, at 10 µM; active compounds read high.
Assay [6] shares this target. Nature of the assay: mouse TRPC6 channel activators, confirmation, HEK293 cells, membrane potential dye, duplicate (AID 488961;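 active means ratio signal rise beyond 5 SD above unstimulated control wells' mean, seen in both duplicate runs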;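 on activation: plate controls were buffer EC0 wells for no effect and acetylcholine ECmax response for full effect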). The following applies: HEK293-TRPC6 membrane potential dye fluorescence, FDSS, at 10 µM; active compounds read high.
The nature of assay [7]: nonspecific flux increase, KCNQ1-free cells – parental CHO cells, counter-screen for KCNQ1 potentiator project (AID 493006;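 active means duplicate-averaged activation above buffer control mean plus 5 SD of those controls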). The following applies: parental CHO-K1 cells, FluxOR thallium flux, at 10 µM; active compounds read high. Put shortly:
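Assay system: parental CHO-K1 cells lacking KCNQ1, loaded with FluxOR thallium dye; timing: dye 90 min RT, compound 20 min RT; signal: kinetic thallium-flux fluorescence; repeats: duplicate wells per compound, percent values averaged; benchmarks: buffer and R-L3 controls; reagent: Potassium/thallium depolarization pulse; read-out: fluorescence change ratio scaled 0% buffer, 100% R-L3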

The target of assay [8] is Potassium voltage-gated channel subfamily KQT member 1 (Homo sapiens) (UniProt P51787). Nature of the assay: enhancement of KCNQ1 channel thallium flux – FluxOR thallium flux, CHO cells, duplicates, confirmation (AID 493007;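 active means potentiation averaged over duplicate wells exceeding buffer-only control mean by more than 3 SD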;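 further: cells depolarized by a potassium plus thallium sulfate stimulus after compound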). Conditions: KCNQ1 cell line, FluxOR thallium flux fluorescence, at 10 µM; active compounds read high, % of reference activator effect, buffer zero. Put shortly:
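material = CHO cells stably expressing the KCNQ1 potassium channel | repeats = duplicate wells per compound | measure = percent activation between buffer and R-L3 responses | signal = FluxOR thallium-flux fluorescence, kinetic read | schedule = FluxOR dye loading 90 min, compound exposure 20 min, room temperature | control set = buffer and R-L3 controls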

The target of assay [9] is Potassium voltage-gated channel subfamily KQT member 2 (Rattus norvegicus) (UniProt O88943). Nature of the assay: KCNQ2 thallium flux enhancement – KCNQ2-CHO-K1 cells, selectivity assay for KCNQ1 potentiator project (AID 493009;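 active means mean duplicate potentiation above the buffer control mean plus 5 SD of buffer wells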;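 further: assay conditions were tuned for KCNQ1 rather than KCNQ2 modulators; signal is max minus min fluorescence divided by baseline after thallium stimulus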). The following applies: FluxOR thallium flux fluorescence, at 10 µM; active compounds read high, scaled: buffer 0, activator control 100.
Assay [10] addresses Potassium voltage-gated channel subfamily KQT member 1 (Homo sapiens) (UniProt P51787). Nature of the assay: KCNQ1 activators by electrophysiology – IonWorks patch clamp, KCNQ1-CHO cells, orthogonal assay for KCNQ1 potentiator project, confirmation (AID 493184;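 active means current rise at least 3 SD above the untreated control mean in each of two repeat wells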). The following applies: automated patch clamp current, at 10 µM; active compounds read high. Put shortly: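 Assay system – CHO cells carrying KCNQ1 · Medium – pH 7.4 external bath · Probe or stimulus – depolarizing pulse to +40 mV from -90 mV · Compound dosing – one dose, 10 µM final · Measured by – automated perforated-patch electrophysiology · Measure – % potentiation of steady-state current relative to pre-compound · Repeats – two replicates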
(Patch clamp records ionic current or voltage across a cell membrane.)

Some of the results follow. Active and inactive are the calls of the source.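 How the source made its calls, unless noted: active means membrane potential signal moved up or down beyond 5 SD of buffer control wells, in both duplicate plates, actives on both sides; inactive means the rest.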

Potassium voltage-gated channel subfamily KQT member 1 (Homo sapiens), sequence (P51787 whole entry, looked up): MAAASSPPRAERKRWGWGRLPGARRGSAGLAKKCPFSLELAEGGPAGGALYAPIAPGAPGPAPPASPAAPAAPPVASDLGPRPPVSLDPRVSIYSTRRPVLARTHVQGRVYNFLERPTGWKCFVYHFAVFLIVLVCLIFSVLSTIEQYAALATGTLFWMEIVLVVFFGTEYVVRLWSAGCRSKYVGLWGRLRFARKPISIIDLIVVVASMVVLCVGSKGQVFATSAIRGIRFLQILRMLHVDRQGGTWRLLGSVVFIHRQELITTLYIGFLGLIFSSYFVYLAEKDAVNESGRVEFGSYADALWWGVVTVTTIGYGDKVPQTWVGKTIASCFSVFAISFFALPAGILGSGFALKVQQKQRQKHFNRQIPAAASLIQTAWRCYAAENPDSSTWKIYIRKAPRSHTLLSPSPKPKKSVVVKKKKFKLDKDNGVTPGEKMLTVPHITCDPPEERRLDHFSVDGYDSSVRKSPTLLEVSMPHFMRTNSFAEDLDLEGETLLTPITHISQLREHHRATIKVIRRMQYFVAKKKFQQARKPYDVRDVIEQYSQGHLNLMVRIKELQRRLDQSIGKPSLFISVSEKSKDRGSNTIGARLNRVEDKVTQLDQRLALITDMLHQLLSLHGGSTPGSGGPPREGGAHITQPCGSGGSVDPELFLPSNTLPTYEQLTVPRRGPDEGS
Short transient receptor potential channel 6 (Mus musculus), sequence (Q61143 whole entry, looked up): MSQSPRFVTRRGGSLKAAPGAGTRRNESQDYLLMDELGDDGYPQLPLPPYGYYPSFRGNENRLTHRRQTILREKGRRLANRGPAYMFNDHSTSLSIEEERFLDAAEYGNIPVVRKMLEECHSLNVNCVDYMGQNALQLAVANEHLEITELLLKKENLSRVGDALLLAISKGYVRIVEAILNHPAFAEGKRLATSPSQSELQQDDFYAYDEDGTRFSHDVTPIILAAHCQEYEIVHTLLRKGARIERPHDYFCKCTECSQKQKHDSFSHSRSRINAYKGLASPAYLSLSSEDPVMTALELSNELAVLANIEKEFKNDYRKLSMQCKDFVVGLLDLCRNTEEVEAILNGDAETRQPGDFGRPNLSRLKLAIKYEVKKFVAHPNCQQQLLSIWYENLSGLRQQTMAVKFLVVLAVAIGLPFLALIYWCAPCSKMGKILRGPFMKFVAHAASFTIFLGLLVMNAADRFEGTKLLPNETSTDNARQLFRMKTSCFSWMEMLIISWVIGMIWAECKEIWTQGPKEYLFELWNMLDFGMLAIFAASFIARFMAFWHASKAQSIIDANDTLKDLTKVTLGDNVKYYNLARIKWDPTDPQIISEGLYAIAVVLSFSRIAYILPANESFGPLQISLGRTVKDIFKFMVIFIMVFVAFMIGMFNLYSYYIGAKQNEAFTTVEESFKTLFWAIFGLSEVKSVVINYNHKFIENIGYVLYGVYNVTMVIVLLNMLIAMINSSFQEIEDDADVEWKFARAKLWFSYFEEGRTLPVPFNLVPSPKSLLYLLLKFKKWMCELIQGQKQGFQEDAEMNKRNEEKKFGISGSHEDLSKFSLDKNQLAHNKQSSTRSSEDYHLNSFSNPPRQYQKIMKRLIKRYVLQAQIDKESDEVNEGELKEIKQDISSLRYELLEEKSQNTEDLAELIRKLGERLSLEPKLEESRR
Potassium voltage-gated channel subfamily KQT member 2 (Rattus norvegicus), sequence (O88943 whole entry, looked up): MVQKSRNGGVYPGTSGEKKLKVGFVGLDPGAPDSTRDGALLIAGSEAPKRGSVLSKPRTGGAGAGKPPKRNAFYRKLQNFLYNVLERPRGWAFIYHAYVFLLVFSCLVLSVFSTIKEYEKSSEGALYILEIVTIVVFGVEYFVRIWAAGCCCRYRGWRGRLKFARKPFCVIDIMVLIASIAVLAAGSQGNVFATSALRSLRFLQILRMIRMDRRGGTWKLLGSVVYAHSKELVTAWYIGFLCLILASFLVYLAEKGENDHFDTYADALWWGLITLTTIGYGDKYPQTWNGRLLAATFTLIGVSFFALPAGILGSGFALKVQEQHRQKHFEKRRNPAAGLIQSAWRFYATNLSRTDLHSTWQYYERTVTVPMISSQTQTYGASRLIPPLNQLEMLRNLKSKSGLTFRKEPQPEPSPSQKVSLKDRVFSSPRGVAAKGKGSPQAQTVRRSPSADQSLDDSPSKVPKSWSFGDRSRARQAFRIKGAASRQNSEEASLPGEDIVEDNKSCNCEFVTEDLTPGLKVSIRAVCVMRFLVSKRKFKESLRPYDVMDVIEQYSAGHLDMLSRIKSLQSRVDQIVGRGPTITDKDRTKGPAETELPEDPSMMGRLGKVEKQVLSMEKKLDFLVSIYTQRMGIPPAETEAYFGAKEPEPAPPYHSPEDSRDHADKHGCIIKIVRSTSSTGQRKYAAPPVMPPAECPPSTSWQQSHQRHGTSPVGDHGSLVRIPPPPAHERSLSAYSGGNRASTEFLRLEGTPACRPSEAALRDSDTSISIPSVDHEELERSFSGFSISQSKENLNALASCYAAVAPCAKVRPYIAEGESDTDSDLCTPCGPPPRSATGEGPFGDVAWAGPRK

In the case of `CCCCc1nc(NCCN)c(C#N)c2c1CSC(C)(C)C2`, the outcome in assay [1], in assay [2], in assay [3], in [5] and in assay [6] was inactive. In [4], the inhibition is 56.5% (active).

`COC(=O)c1ccc(NC(=O)CSc2nnc(-c3ccncc3)n2C)cc1`: the membrane potential signal change in [1] is 292% (active). Further, the outcome in assay [2], in [4] and in assay [5] was inactive. Moreover, the percent change from control (negative = decrease, positive = increase) in assay [3] was 35.5% (active). Besides, the activation in assay [6] was 116% (active).

In the case of `C/C(=N\Nc1nc2ccccc2[nH]1)c1cccs1`, the membrane potential signal change in assay [1] was -108% (active). In addition, the results for the inhibition in assay [2], in [4] and in assay [5] were 73.5% (active), 85% (active) and 76% (active), respectively. Besides, the percent change from control (negative = decrease, positive = increase) in assay [3] was -24% (active). For the same compound, the result in assay [6] was inactive.

As for `CC(NC(=S)Nc1ccc(OC(F)F)cc1)c1ccc(F)cc1` (stereo unspecified), the result in [1], in assay [2], in [4], in assay [5] and in assay [6] was inactive. Further, the percent change from control (negative = decrease, positive = increase) in [3] was -14.5% (active).

On to `CN1CCN(c2nc(Nc3ccc(O)cc3)nc3ccccc23)CC1`, for which, in assay [1], the membrane potential signal change was -221% (active). The inhibition in [2] is 65.5% (active); in assay [4] it was 71% (active); in assay [5], 67.5% (active). Besides, the percent change from control (negative = decrease, positive = increase) in assay [3] was -38% (active). In assay [6], the compound was classed as inactive.

Regarding `O=C(CN1CCCCCC1)N1c2ccccc2Sc2ccc(C(F)(F)F)cc21`, the membrane potential signal change in [1] is 122% (active). The outcome in [2], in [4] and in [6] was inactive. In [3], the percent change from control (negative = decrease, positive = increase) is 18.5% (active). In [5], the inhibition is 46.5% (active).

For the compound `N=c1c2c3c(sc2nc2n1CCCCC2)CCCC3`, the membrane potential signal change in assay [1] is -118% (active). Also, the outcome in [2] and in assay [6] was inactive. Also, in assay [3], the percent change from control (negative = decrease, positive = increase) is -22.5% (active). The inhibition in assay [4] is 55.5% (active); in assay [5], 61% (active).

On to `Cc1ccccc1NC(=O)CNc1ccccc1N1CCCCC1`, for which the result in assay [1], in assay [2], in [3], in assay [5] and in assay [6] was inactive. The inhibition in assay [4] is 52.5% (active).

Regarding `CCN(CC)CCNc1nc(-c2ccc(OC(F)F)cc2)c(C)s1`, the outcome in [1], in [2], in assay [3], in assay [5] and in assay [6] was inactive. Moreover, in [4], the inhibition is 50.5% (active).

Take `Cc1c(CCOC(=O)CC23CC4CC(CC(C)(C4)C2)C3)sc[n+]1Cc1ccc([N+](=O)[O-])cc1`: the membrane potential signal change in assay [1] was -103% (active). Further, the outcome in [2], in assay [4], in [5] and in [6] was inactive. Further, in assay [3], the percent change from control (negative = decrease, positive = increase) is -29.5% (active).

For the compound `Cc1ccc(NC(=S)N(CCCN2CCCC2)Cc2cccn2Cc2ccc(Cl)cc2)cc1`, the result in assay [1], in assay [2], in assay [3], in assay [5] and in assay [6] was inactive. Besides, the inhibition in assay [4] was 47.5% (active).

In the case of `CCc1ccc(OCC(=O)N(Cc2ccccc2)C2CCS(=O)(=O)C2)cc1` (stereo unspecified), the outcome in [1], in assay [2], in assay [4], in assay [5] and in assay [6] was inactive. Also, the percent change from control (negative = decrease, positive = increase) in [3] is 8.5% (active).

With `O=C(C1CCN(S(=O)(=O)Cc2ccccc2)CC1)N1CCCc2ccccc21`, the membrane potential signal change in assay [1] is 90% (active). Moreover, the outcome in [2], in assay [4], in [5] and in [6] was inactive. Moreover, in assay [3], the percent change from control (negative = decrease, positive = increase) was 8.5% (active).

For `COc1cc(CNCCN(C)C)ccc1OCc1c(F)cccc1Cl`, in [1], the membrane potential signal change was 142% (active). The outcome in assay [2] and in [5] was inactive. The percent change from control (negative = decrease, positive = increase) in assay [3] is 15.5% (active). Moreover, the inhibition in assay [4] was 49% (active). Moreover, the activation in assay [6] was 56% (active).

Take `CN(C)c1ccc(/C=C2\NC(=S)N(Cc3ccccc3)C2=O)cc1`: the membrane potential signal change in [1] is 267% (active). Moreover, the outcome in [2], in assay [4], in [5] and in assay [6] was inactive. For the same compound, in [3], the percent change from control (negative = decrease, positive = increase) is 126% (active).

For the compound `CCOc1ccc(/C(O)=C2/C(=O)C(=O)N(Cc3cccnc3)C2c2ccc(N(C)C)cc2)c(C)c1` (stereo unspecified), the result in assay [1], in assay [2], in assay [3], in assay [4], in assay [5] and in [6] was inactive.

With `N=c1c2c3c(sc2ncn1CCCN1CCOCC1)CCCCC3`, the outcome in [1], in assay [2], in [3], in assay [5] and in [6] was inactive. In addition, the inhibition in assay [4] was 52.5% (active).

Turning to `Cc1cccn2c(=O)c3cc(C#N)c(=O)n(CCCN4CCOCC4)c3nc12`, the membrane potential signal change in [1] was -248% (active). The inhibition in [2] was 112% (active); in assay [4], 47.5% (active); in assay [5] it was 67.5% (active). The percent change from control (negative = decrease, positive = increase) in [3] was -54% (active). Moreover, the result in [6] was inactive.

Turning to `CCOCCc1c(O)nc(SC)[nH]c1=O`, the outcome in assay [7], in assay [8], in assay [9] and in assay [10] was inactive.

On to `COc1ccc(C(=O)O/N=C(\N)Cc2ccc(Cl)cc2)cc1OC`, for which the result in assay [7], in assay [8], in assay [9] and in assay [10] was inactive.
